For 96 molecules, cytotoxicity results are on record in ChEMBL document CHEMBL4513216, “Probing the Open Global Health Chemical Diversity Library for Multistage-Active Starting Points for Next-Generation Antimalarials” (ACS Infect Dis, 2020).

Structures are written as SMILES.

This data set in a line: Toxicity liver stage against HepG2, at 10uM. It counts as cell-based. Also on record: test concentration 10 uM, cell line HepG2-A16-CD81EGFP. The following applies: human, HepG2-A16-CD81EGFP cells; read-out: INHIBITION
In outline:
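Uninfected HepG2-A16-CD81EGFP cells, 3 × 10^3 per well, 1536-well, plated on prespotted compound at 10 μM final, parasite-free screening media added to match infected plates; puromycin 10 μM positive, DMSO 0.5% negative; run in parallel with 48 h PbLuc assay at 37 °C, 5% CO2; viability by CellTiter-Glo luminescence, normalized to controls.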
In the case of `C/N=C1/c2cc3cc(OC)ccc3n2CCN1Cc1ccccc1`, the cytotoxicity at 10 µM worked out at 69.7%.
The value for `COc1ccccc1OCCNc1snc(Cl)c1C#N` was 20.5%; that for `CC(=O)N1N=C(COc2ccc(Cl)cc2)OC1c1ccccc1` (stereo unspecified) was 9.87%.
For `CCCNc1ccc(C(=O)NCCc2cccc(Cl)c2)cn1` the value was 1.17%.
For `CCCc1nc2c(c(C)c(C)n2Cc2ccccn2)c(N)c1CC` the value was 23.3%; for `Cc1nccn1CC1CCN(C(=O)c2ccccc2)CC1`, -4.17%; for `O=C(Nc1cnccn1)[C@H]1COC[C@H]2CN(c3ncc(F)cn3)C[C@H]21`, -0.695%.
On to `c1cnc(N2CCC3(COCc4cnc(N5CCOCC5)nc43)C2)nc1` (stereo unspecified), for which the cytotoxicity at 10 µM is -1.72%.
The value for `CC(C)CNC(=O)CC1(Cn2cnnn2)CCCCC1` was 11.1%.
In the case of `Cc1c(C)n(-c2ccccn2)c2nc3c(c(N)c12)CCCC3`, the cytotoxicity at 10 µM is 7.18%.
On to `COc1ccc(CNC(Cc2ccsc2)c2ccc(C)cn2)c(OC)c1` (stereo unspecified), for which the cytotoxicity at 10 µM is 6.36%.
Consider `CCc1nccn1-c1nccnc1C1CCN(C(=O)COC)CC1`, for which the cytotoxicity at 10 µM was -19.7%.
Turning to `O=C(Cc1ccsc1)N1CCCC(c2n[nH]c3ncccc23)C1` (stereo unspecified), the cytotoxicity at 10 µM is -6.8%.
`C=C(C)C(=O)N1CCC(C(=O)c2cc(C)cnc2N)CC1`: the cytotoxicity at 10 µM was -2.88%.
On to `CNc1cc(C)nc(C2CN(Cc3cc[nH]n3)CCO2)c1` (stereo unspecified), for which the cytotoxicity at 10 µM is -9.09%.
With `Cc1ccc(F)cc1C(=O)N1CCOCC12CCCC2`, the cytotoxicity at 10 µM is -8.68%.
`Cc1ccc(-c2nc(CC(=O)NCC(C)N3CCOCC3)cs2)o1` (stereo unspecified): the cytotoxicity at 10 µM was -47.5%.
As for `CCOCCN1CCN(CCc2ccc3c(c2)CCO3)CC1`, the cytotoxicity at 10 µM is 4.1%.
`CCC(CC)(CNC(=O)OC(C)(C)C)NC(=O)c1cnccn1`: the cytotoxicity at 10 µM is -8.56%.
Consider `O=C(c1cccnc1O)N1CCOC(c2ccc(Cl)cc2)C1` (stereo unspecified), for which the cytotoxicity at 10 µM worked out at 2.6%.
The value for `c1ccc2oc(N3CCn4c(nnc4C4CC4)C3)nc2c1` was 7.41%; that for `CS(=O)(=O)c1ccccc1N[C@@H]1c2ccccc2C[C@@H]1O` was -40.5%.
For `CCCS(=O)(=O)N1CCC(c2ccc(OC)cc2)CC1` the value was 2.02%; for `Cc1cnn(CC2CCN(CC(O)Cn3cccn3)CC2)c1` (stereo unspecified), -1.66%.
In the case of `CN(C)C(=O)N1CCC(C(=O)NCCNc2ncccc2C#N)CC1`, the cytotoxicity at 10 µM was determined as 18.3%.
In the case of `Cc1ccc(NC(=O)CN(C)C(=O)c2ccc(-n3cccc3)nc2)nc1`, the cytotoxicity at 10 µM is 12.4%.
As for `CCc1nc2c(s1)C(N(C)C(=O)c1csnn1)CCC2` (stereo unspecified), the cytotoxicity at 10 µM was -3.71%.
`Cc1cccc(-c2ccc(C(=O)NCCN3CCOCC3)c(=O)[nH]2)c1`: the cytotoxicity at 10 µM is -5.88%.
For `CN(C(=O)CN1CCCC1Cc1ccccc1)c1ccccc1` (stereo unspecified) the value was 17.8%; for `CC(C)c1noc(CN2CCC(c3nc4cc(Cl)ccc4o3)CC2)n1`, 1.81%; for `O=C(CSc1ccc2c(c1)OCCO2)NS(=O)(=O)c1ccccc1F`, 1.98%.
As for `Cc1ccc(C)c(S(=O)(=O)NC(=O)c2cccc3c2OCCO3)c1`, the cytotoxicity at 10 µM was -4.77%.
Consider `Cc1cc(Cl)ccc1S(=O)(=O)NCC(C)N1CCN(C)CC1` (stereo unspecified), for which the cytotoxicity at 10 µM is 8.35%.
As to `CC(C)Cc1noc(CN2CCCN(C(=O)c3cccc(Cl)c3)CC2)n1`, the cytotoxicity at 10 µM was -2.34%.
In the case of `Cc1cc(N2CCC(N(C)C(=O)c3sccc3C)CC2)nc(C)n1`, the cytotoxicity at 10 µM turned out to be 25.9%.
The value for `c1cncc(CNc2cccc(OCCN3CCCCC3)c2)c1` was -0.589%; that for `O=C(NC1CCN(c2cc(-n3ccnc3)ncn2)CC1)c1ccncc1` was 5.94%.
With `CC(Nc1cnn(C)c(=O)c1Cl)c1ccc(F)c(F)c1` (stereo unspecified), the cytotoxicity at 10 µM is 31.3%.
In the case of `O=C(CCN1C(=O)CCC1=O)Nc1ccc(Cl)cc1`, the cytotoxicity at 10 µM is -2.79%.
For `CCS(=O)(=O)NC(CCSC)C(=O)Nc1cc(F)ccc1C` (stereo unspecified) the value was 6.29%.
As to `COC(=O)c1cccc(C(=O)N2CCN(C(=O)N(C)C)CC2(C)C)c1`, the cytotoxicity at 10 µM was determined as 11.9%.
Turning to `Cc1cnn(CCCNC(=O)NC(C)C(=O)Nc2ccccc2)c1` (stereo unspecified), the cytotoxicity at 10 µM worked out at 7.04%.
Regarding `CN(Cc1cccc(OC(F)(F)F)c1)C(=O)c1cnsn1`, the cytotoxicity at 10 µM came to 0.963%.
Take `Cc1nsc(N2CCN(C(=O)Nc3cccc(F)c3)CC2)n1`: the cytotoxicity at 10 µM was -18.3%.
The value for `CN1CCCc2cc(NC(=O)N3CCOC(C(N)=O)C3)ccc21` (stereo unspecified) was 0.602%; that for `CNC(=O)CN1CCOCC2(C1)CN(Cc1csnn1)CCO2` (stereo unspecified) was -89.3%; that for `CCC(=O)N1CCc2onc(CNS(C)(=O)=O)c2C1` was -96.5%.
The value for `Cc1cccc(CO[C@@H]2CC[C@H]3[C@H]2OCCN3Cc2ccoc2)n1` was -109%; that for `Cc1cnc(N2CCC(c3ccncc3)CC2)nc1-c1ccnn1C` was 28.7%; that for `Cc1ccccc1CC1(CO)CCCN(c2ncncc2C(C)C)C1` (stereo unspecified) was -22.2%.
`CNc1nc(N2CCN(CC=C(C)C)C(CCO)C2)nc2c1CCC2` (stereo unspecified): the cytotoxicity at 10 µM is -0.6%.
As for `COc1ccc2cc(C3CN(C(=O)COC(C)C)CCO3)ccc2c1` (stereo unspecified), the cytotoxicity at 10 µM stood at 7.29%.
The value for `CCNC(=O)[C@@H]1C[C@H](N)CN1Cc1ccc(Sc2ccc(C)cc2)o1` was -48.3%; that for `O=C1N(CC2CCCCC2)CCCC1(O)CN1CCc2[nH]ncc2C1` (stereo unspecified) was -5.84%.
Consider `O=C(Cc1ccccc1)C1CCCN(Cc2cncn2C2CCCC2)C1` (stereo unspecified), for which the cytotoxicity at 10 µM was -1.11%.
Take `FC(F)(F)CCc1ccnc(NCc2csc(N3CCOCC3)n2)n1`: the cytotoxicity at 10 µM was -4.13%.
For `O=S(=O)(N[C@H]1CC[C@H]1NC1Cc2ccccc2C1)c1cccnc1`, the cytotoxicity at 10 µM is 1.24%.
Turning to `O=C(NCCN1CCCC1)Nc1cc(C(=O)N2CCOCC2)ccc1Cl`, the cytotoxicity at 10 µM is -44.2%.
Regarding `NC(=O)CCC1CCCN(Cc2cnc(N3CCCCC3)nc2)C1` (stereo unspecified), the cytotoxicity at 10 µM was -11.1%.
On to `CC(C)Cc1cc(CNC(=O)c2ccccc2C2CCNC2)no1` (stereo unspecified), for which the cytotoxicity at 10 µM was -45.5%.
Turning to `CSCCC1c2nc[nH]c2CCN1Cc1ccccc1C(F)(F)F` (stereo unspecified), the cytotoxicity at 10 µM was 1.09%.
`CCn1cc(CN2CCCC(COc3ccccc3F)C2)cn1` (stereo unspecified): the cytotoxicity at 10 µM is -47.7%.
In the case of `COc1cc(C)ccc1OCc1nc(C(=O)N2CCCO2)co1`, the cytotoxicity at 10 µM was -45.9%.
With `Cc1cnc(C)c(N2CCCC(CO)(Cc3ccccc3C)C2)n1` (stereo unspecified), the cytotoxicity at 10 µM is -17.2%.
With `O=C(CC1COCCN1S(=O)(=O)c1ccccc1)NCc1ccccn1` (stereo unspecified), the cytotoxicity at 10 µM came out at 4.48%.
For `Cc1n[nH]c(CN2CCN(c3ncnc4scc(C)c34)CC2)c1Cl`, the cytotoxicity at 10 µM is 58.4%.
Turning to `CCc1nc2c(NCC3COc4cc(OC)ccc4C3)ncnc2o1` (stereo unspecified), the cytotoxicity at 10 µM stood at 40.9%.
For `N#CC1CCCN(c2ncnc3c2CCN(Cc2ccccc2)CC3)C1` (stereo unspecified), the cytotoxicity at 10 µM is -3.64%.
On to `COc1ccc(C(C)NC(=O)C2CCN(S(C)(=O)=O)CC2)cc1C` (stereo unspecified), for which the cytotoxicity at 10 µM was -7.5%.
For `CS(=O)(=O)c1ccc(NC(=O)N2C[C@H](O)[C@@H](N3CCOCC3)C2)cc1` the value was -46%.
For `O=C(NCc1nc(NC2CCCC2)c2cc(Cl)ccc2n1)c1cncs1` the value was 4.15%; for `Cc1nc2c(NCC(C)N(C)c3ccccc3)ncnc2o1` (stereo unspecified), 4.73%.
As for `CN(Cc1nc2ccsc2c(=O)[nH]1)C[C@@H]1CCCN2CCCC[C@H]12`, the cytotoxicity at 10 µM was -7.33%.
Regarding `COc1ccc(N(c2ccc(OC)cc2)c2ccc(C(=O)O)s2)cc1`, the cytotoxicity at 10 µM was found to be 18.5%.
As for `CC(C)c1cc(C(=O)N(C)Cc2cccc3ncccc23)n(C)n1`, the cytotoxicity at 10 µM is 12.3%.
For `CC(C)c1n[nH]c(C(=O)Nc2ccccn2)c1Br` the value was -31.7%.
Regarding `Cc1cccc(NC2CCN(C(=O)Nc3ccc(F)c(F)c3)CC2)n1`, the cytotoxicity at 10 µM came out at 9.59%.
For the molecule `CCNc1cc2c(nn1)CCN(C(=O)c1cc3cc(C)ccc3o1)C2`, the cytotoxicity at 10 µM is -18.7%.
With `Cc1ccc(-c2nc(CCNC(=O)NC3CCC(O)CC3)co2)cc1` (stereo unspecified), the cytotoxicity at 10 µM was -2.3%.
As for `CCn1c(C)cc(C(=O)N2CCc3nnc(N)cc3C2)c1C`, the cytotoxicity at 10 µM is -12.2%.
As for `CC(=O)Nc1nc(C(=O)N2CCCC(n3cncn3)C2)cs1` (stereo unspecified), the cytotoxicity at 10 µM was -2.02%.
Regarding `Cc1cccc(C2(CNC(=O)CCNS(C)(=O)=O)CCCC2)c1`, the cytotoxicity at 10 µM was -5.92%.
As for `Cc1nc(Nc2ncc(C)s2)cc(C2CCCN2)n1` (stereo unspecified), the cytotoxicity at 10 µM was determined as 82%.
Regarding `Cc1cccc(CN2CCC3(CC2)CN(c2cnn(C)c2)C(=O)CO3)n1`, the cytotoxicity at 10 µM worked out at 3.94%.
As to `N#Cc1ccc(N2CCC3(CCC(=O)N3CCN3CCCC3)CC2)nc1`, the cytotoxicity at 10 µM is -114%.
With `Cc1ccccc1C(=O)N1C[C@@H]2CCN(c3cccnc3)C[C@@H]2C1`, the cytotoxicity at 10 µM is -76.3%.
On to `COc1cc(N2CCC3(CC2)CCN(c2cccnc2)C3=O)ncn1`, for which the cytotoxicity at 10 µM was -116%.
The value for `c1cnc(N2CCOCC3(CCCN(Cc4cccs4)C3)C2)nc1` (stereo unspecified) was -68.3%; that for `Cn1cc(N2C[C@@H]3CN(CC4CCOCC4)C[C@@H]3C2=O)cn1` was 11.1%.
Turning to `Cc1noc(C)c1CN1CCc2ncnc(-c3ccoc3)c2CC1`, the cytotoxicity at 10 µM was -92%.
In the case of `CN1C[C@H]2N(c3ncccn3)CCC[C@@]2(C(=O)NCC2CC2)C1`, the cytotoxicity at 10 µM was -103%.
As to `CCOCC1CN(Cc2cnn(C)c2)Cc2nn(CC3CC3)cc21` (stereo unspecified), the cytotoxicity at 10 µM is -75.9%.
Consider `CC(=O)NCC(=O)N1CCn2cc(CN3CCCCC3)nc2C1`, for which the cytotoxicity at 10 µM was -3.34%.
The value for `Cc1noc(C)c1CN1CCOCC12CCN(c1nccs1)CC2` was -104%; that for `O=C1COC2(CCN(Cc3cccs3)CC2)CN1c1cncnc1` was -124%; that for `O=c1c(=CS(=O)(=O)Nc2ccc(Br)cc2)[nH]c(=O)n2cccc12` was -9.95%.
